Test results published in ChEMBL document CHEMBL1138492, “Conformationally constrained analogues of diacylglycerol (DAG). 31. Modulation of the biological properties of diacylgycerol lactones (DAG-lactones) containing rigid-rod acyl groups separated from the core lactone by spacer units of different lengths” (J Med Chem, 2009).
Active and inactive are the calls of the source. The calls are words filed in the database; no cut-off is given here.

Assays:
[1] = molecular target: T1, Protein kinase C epsilon type (Homo sapiens, UniProt Q02156); assay: Displacement of [3H]PDBu form human PKCepsilon in presence of phosphatidylserine
T1 sequence (Q02156 whole entry): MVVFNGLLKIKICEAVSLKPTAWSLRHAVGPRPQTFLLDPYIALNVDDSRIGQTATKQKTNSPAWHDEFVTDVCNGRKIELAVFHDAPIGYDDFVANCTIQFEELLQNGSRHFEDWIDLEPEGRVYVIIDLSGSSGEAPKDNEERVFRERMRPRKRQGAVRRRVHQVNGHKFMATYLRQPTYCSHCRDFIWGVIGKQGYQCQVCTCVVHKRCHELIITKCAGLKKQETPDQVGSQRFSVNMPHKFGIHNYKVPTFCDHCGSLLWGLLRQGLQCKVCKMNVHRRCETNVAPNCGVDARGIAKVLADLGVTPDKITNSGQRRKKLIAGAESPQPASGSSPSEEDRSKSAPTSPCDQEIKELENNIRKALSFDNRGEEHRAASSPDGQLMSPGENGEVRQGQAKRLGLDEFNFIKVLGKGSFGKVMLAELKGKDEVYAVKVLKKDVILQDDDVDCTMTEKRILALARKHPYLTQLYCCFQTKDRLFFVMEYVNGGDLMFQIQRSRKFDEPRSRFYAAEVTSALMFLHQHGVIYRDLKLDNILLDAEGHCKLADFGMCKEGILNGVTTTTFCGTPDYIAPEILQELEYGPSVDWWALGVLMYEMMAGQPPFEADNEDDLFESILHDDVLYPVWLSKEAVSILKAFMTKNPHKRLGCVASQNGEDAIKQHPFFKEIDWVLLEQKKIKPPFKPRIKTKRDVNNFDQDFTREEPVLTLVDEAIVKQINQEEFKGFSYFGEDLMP
In short: (§1)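 Recombinant human PKC isozyme, single isozyme per assay, with 100 μg/mL phosphatidylserine; competition of unlabeled ligand against [20-3H]PDBu binding; ID50 from least-squares sigmoidal fit, converted to Ki = ID50/(1 + L/Kd), L being free [3H]PDBu at ID50; mean ± SEM of three independent experiments.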

[2] = molecular target: T2, Protein kinase C alpha type (Homo sapiens, UniProt P17252); assay: Displacement of [3H]PDBu form human PKCalpha in presence of plasma membrane lipid mimetic mixture
In short: (§2)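 [3H]PDBu competition on individual recombinant human PKC isozymes in 100 μg/mL total lipid mimicking the plasma-membrane inner leaflet (PC/PE/PS/PI/cholesterol 12:35:22:9:21); ID50 fitted to a sigmoidal competition curve, Ki = ID50/(1 + L/Kd); three independent determinations, mean ± SEM.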

[3] = molecular target: T3, Protein kinase C delta type (Homo sapiens, UniProt Q05655); assay: Displacement of [3H]PDBu form human PKCdelta in presence of plasma membrane lipid mimetic mixture; in short: as §2
Target sequence in this assay (Q05655 whole entry): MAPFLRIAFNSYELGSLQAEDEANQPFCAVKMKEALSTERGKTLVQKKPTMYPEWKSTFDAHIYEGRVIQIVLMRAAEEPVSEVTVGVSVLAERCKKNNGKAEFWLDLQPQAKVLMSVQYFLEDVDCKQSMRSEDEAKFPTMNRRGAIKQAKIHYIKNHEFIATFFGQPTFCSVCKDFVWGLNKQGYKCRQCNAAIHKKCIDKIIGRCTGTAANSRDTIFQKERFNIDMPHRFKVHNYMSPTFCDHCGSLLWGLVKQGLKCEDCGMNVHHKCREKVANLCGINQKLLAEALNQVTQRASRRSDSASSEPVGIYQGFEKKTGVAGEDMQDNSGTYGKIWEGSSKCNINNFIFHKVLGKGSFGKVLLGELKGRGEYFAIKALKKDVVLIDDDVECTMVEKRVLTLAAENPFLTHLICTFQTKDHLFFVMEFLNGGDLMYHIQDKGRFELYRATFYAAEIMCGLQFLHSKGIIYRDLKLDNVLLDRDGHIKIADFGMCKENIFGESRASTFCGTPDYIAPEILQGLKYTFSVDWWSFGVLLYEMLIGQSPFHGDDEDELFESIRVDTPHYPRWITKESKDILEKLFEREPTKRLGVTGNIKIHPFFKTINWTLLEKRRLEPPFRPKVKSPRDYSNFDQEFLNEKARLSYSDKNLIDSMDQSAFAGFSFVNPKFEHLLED

[4] = molecular target: T4, Protein kinase C gamma type (Homo sapiens, UniProt P05129); assay: Displacement of [3H]PDBu form human PKCgamma in presence of plasma membrane lipid mimetic mixture; in short: as §2
[5] = molecular target: T2, Protein kinase C alpha type; assay: Activation of GFP-tagged PKCalpha expressed in CHO cells assessed as isozyme translocation from cytosol to plasma membrane at 10 uM by confocal microscopy; type: cell-based
In short: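 GFP-PKCα transiently transfected (Lipofectamine) into CHO cells grown in F12-K with 10% FBS; cells given 10 μM compound and redistribution followed over time by confocal microscopy (488 nm argon excitation), images every 30 s; kinetics of plasma-membrane translocation scored from four independent experiments.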

[6] = Membrane binding affinity to synthetic dimyristoylphosphatidylcholine/polydiacetylene vesicles assessed as increase in fluorescence chromatic response by fluorescence spectroscopy; type: physicochemical
In short: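 DMPC/10,12-tricosadiynoic acid vesicles polymerized at 254 nm for 30 s, used at 0.5 mM total lipid in 50 mM Tris, pH 8; compounds in DMSO mixed with vesicles before buffer addition; fluorescence read at 485/555 nm excitation/emission, expressed as % of fully transformed red vesicles over a dose range.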

[7] = molecular target: T1, Protein kinase C epsilon type; assay: Displacement of [3H]PDBu form human PKCepsilon in presence of plasma membrane lipid mimetic mixture; in short: as §2
[8] = molecular target: T5, Protein kinase C beta type (Homo sapiens, UniProt P05771); assay: Displacement of [3H]PDBu form human PKCbeta in presence of phosphatidylserine; in short: as §1
T5 sequence (P05771 whole entry): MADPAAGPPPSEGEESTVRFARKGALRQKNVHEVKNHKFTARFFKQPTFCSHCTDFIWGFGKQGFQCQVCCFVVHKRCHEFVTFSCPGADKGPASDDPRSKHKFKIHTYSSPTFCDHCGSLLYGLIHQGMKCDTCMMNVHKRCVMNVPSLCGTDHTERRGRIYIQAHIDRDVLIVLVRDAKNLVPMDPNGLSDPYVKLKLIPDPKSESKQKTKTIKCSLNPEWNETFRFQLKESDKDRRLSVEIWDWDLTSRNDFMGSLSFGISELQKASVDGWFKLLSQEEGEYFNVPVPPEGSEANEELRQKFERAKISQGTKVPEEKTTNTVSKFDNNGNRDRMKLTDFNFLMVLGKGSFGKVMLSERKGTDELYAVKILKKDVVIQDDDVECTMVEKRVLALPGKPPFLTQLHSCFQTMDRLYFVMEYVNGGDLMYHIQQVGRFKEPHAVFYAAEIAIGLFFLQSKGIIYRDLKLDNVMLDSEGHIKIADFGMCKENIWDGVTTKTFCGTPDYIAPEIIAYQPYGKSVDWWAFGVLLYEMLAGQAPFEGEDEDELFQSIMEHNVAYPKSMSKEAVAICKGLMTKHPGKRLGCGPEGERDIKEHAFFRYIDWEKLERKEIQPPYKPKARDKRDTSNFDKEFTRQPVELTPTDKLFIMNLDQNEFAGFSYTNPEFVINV

[9] = molecular target: T3, Protein kinase C delta type; assay: Activation of GFP-tagged PKCdelta expressed in CHO cells assessed as isozyme translocation from cytosol to internal membrane at 10 uM by confocal microscopy; type: cell-based
In short: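 CHO cells in F12-K/10% FBS transiently transfected with GFP-PKCδ, exposed to 10 μM compound; confocal imaging at 488 nm every 30 s after addition; relative localization to plasma, nuclear and internal membranes scored semi-quantitatively (+ marks) over three independent experiments.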
Target sequence in this assay (Q05655 whole entry, looked up): as the sequence (Q05655 whole entry) above

[10] = molecular target: T4, Protein kinase C gamma type; assay: Displacement of [3H]PDBu form human PKCgamma in presence of phosphatidylserine; in short: as §1
[11] = molecular target: T2, Protein kinase C alpha type; assay: Displacement of [3H]PDBu form human PKCalpha in presence of phosphatidylserine; in short: as §1
[12] = molecular target: T3, Protein kinase C delta type; assay: Displacement of [3H]PDBu form human PKCdelta in presence of phosphatidylserine; in short: as §1
Target sequence in this assay (Q05655 whole entry): as the sequence (Q05655 whole entry) above

[13] = molecular target: T5, Protein kinase C beta type; assay: Displacement of [3H]PDBu form human PKCbeta in presence of plasma membrane lipid mimetic mixture; in short: as §2
[14] = system: LNCaP; assay: Induction of apoptosis in human LNCAP cells after 48 hrs by flow cytometry relative to PMA; type: functional, cell-based
In short: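 LNCaP cells in RPMI-1640/10% FBS, plated at ~60% confluency, treated with a concentration series for 48 h alongside 1 μM PMA; stained with YO-PRO-1 (1 μM final, 20 min, 4 °C, dark) then 7-AAD (5 μg/mL final, 10 min) and analyzed by flow cytometry; YO-PRO-1-positive cells taken as apoptotic, % of total; three experiments.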

Ki [1] [nM] | Ki [2] [nM] | Ki [3] [nM] | Ki [4] [nM] | Activity [5] | Activity [6] | Ki [7] [nM] | Ki [8] [nM] | Activity [9] | Ki [10] [nM] | Ki [11] [nM] | Ki [12] [nM] | Ki [13] [nM] | SMILES | Activity [14]
153 | 143 | 31.3 | 78 | Active | Active | 78.7 | 57 | Active | 35 | 20.8 | 35.8 | 66 | CC(C)=C1CC(CO)(COC(=O)CCOc2ccc(C#Cc3ccc(C)cc3)cc2)OC1=O (stereo unspecified) | –
10 | 15.8 | 2.74 | 15.7 | Active | Active | 8.3 | 4.1 | – | 6.2 | 6 | 5.4 | 12.6 | CC(C)=C1CC(CO)(COC(=O)c2ccc(C#Cc3ccc(C)cc3)cc2)OC1=O (stereo unspecified) | –
268 | 165 | 47.7 | 140 | Active | Active | 147 | 76 | Active | 50.8 | 38 | 46.4 | 100 | CC(C)=C1CC(CO)(COC(=O)COc2ccc(C#Cc3ccc(C)cc3)cc2)OC1=O (stereo unspecified) | Active
37.9 | 76 | 11.6 | 31.7 | Active | Active | 31.9 | 15.2 | – | 12.3 | 19.5 | 11.9 | 43.8 | CC(C)=C1CC(CO)(COC(=O)CCCOc2ccc(C#Cc3ccc(C)cc3)cc2)OC1=O (stereo unspecified) | –
